According to ChEMBL document CHEMBL3046092, “Synthesis and fungicidal activity of 1-(alpha-tert-butylcinnamoyl)imidazoles” (2002):

What was measured:
Botrytis cinerea = assay: Antifungal activity against Botryotinia fuckeliana in cucumber seedlings assessed as reduction in gray mold measured after 4 days by pot test; type: functional
Summary of the method: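 Emulsifiable-concentrate formulations were diluted in water and foliar-sprayed to run-off onto cotyledon-stage seedlings. Plants were held 1 day in the greenhouse, then inoculated with agar gel carrying B. cinerea and kept 4 more days at 20°C, humid and dark. Infection degree was scored against untreated controls. pED50 is the negative log of the molar concentration giving 50% control.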

Blumeria graminis = assay: Antifungal activity against Blumeria graminis in wheat seedlings assessed as reduction in powdery mildew at 20 degC measured after 10 days by pot test; type: functional

Structure (SMILES)	pED50 (Botrytis cinerea)	pED50 (Blumeria graminis)
CC(C)(C)/C(=C/c1ccccc1)C(=O)n1ccnc1	3.4	4.17
CC(C)(C)/C(=C\c1ccc(Cl)cc1)C(=O)n1ccnc1	2.92	3.52
CC(C)(C)/C(=C/c1ccc(C#N)cc1)C(=O)n1ccnc1	4.4	5.89
Cc1ccc(/C=C(\C(=O)n2ccnc2)C(C)(C)C)cc1	3.43	3.92
CC(C)(C)/C(=C/c1ccc(C(F)(F)F)cc1)C(=O)n1ccnc1	3.04	4.19
CC(C)(C)/C(=C/c1ccc(Br)cc1)C(=O)n1ccnc1	4.63	5.96
CC(C)(C)/C(=C/c1ccc(Cl)cc1)C(=O)n1ccnc1	4.82	5.92
